Drawing on ChEMBL document CHEMBL1165909, “Analgesic, anti-pyretic and DNA cleavage studies of novel pyrimidine derivatives of coumarin moiety” (Eur J Med Chem, 2010), this text covers T, Activity and Time for six compounds.

Active and inactive are the calls of the source. No cut-off for these calls is given here.

The subject of data set [1] is Rattus norvegicus. The data set is described as follows: Antipyretic activity against brewer's yeast-induced hyperthermia in albino Wistar rat assessed as change in rectal temperature at 300 mg/kg, po after 5 hrs (reference value: 34.36 +/- 0.14 degC). Format: functional.
The test system of data set [2] is Rattus norvegicus. Put plainly: Antipyretic activity against brewer's yeast-induced hyperthermia in albino Wistar rat assessed as change in rectal temperature at 300 mg/kg, po after 3 hrs (reference value: 32.80 +/- 0.09 degC). Format: functional.
Data set [3] relates to Rattus norvegicus. The data set is described as follows: Antipyretic activity against brewer's yeast-induced hyperthermia in albino Wistar rat assessed as change in rectal temperature at 300 mg/kg, po after 6 hrs (reference value: 33.44 +/- 0.18 degC). The class given is functional.
Data set [4] deals with Rattus norvegicus. Put plainly: Antipyretic activity against brewer's yeast-induced hyperthermia in albino Wistar rat assessed as change in rectal temperature at 300 mg/kg, po after 1 hr (reference value: 33.78 +/- 0.18 degC). Format: functional.
For data set [5], the system named is Rattus norvegicus. Put plainly: Acute toxicity in albino Wistar rat assessed as stomach ulcerhaemorrhagic spots at up to 3 g/kg, po after 24 hrs. Format: organism-based. The following applies: in vivo, 3000 mg/kg. The procedure, abridged: (§1)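 Albino rats of either sex, groups of six, dosed from 100 up to 3000 mg kg^-1 body weight. Watched continuously for 8 h for signs such as altered motor activity, ataxia, tremors, convulsions, sedation and lacrimation. Killed at 24 h; stomach, intestine and liver inspected under magnifying lenses for ulcer-haemorrhagic spots.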

Data set [6] concerns Rattus norvegicus. Put plainly: Antipyretic activity against brewer's yeast-induced hyperthermia in albino Wistar rat assessed as change in rectal temperature at 100 mg/kg, po after 6 hrs (reference value: 33.44 +/- 0.18 degC). Format: functional.
Data set [7] deals with Rattus norvegicus. Put plainly: Acute toxicity in albino Wistar rat assessed as haemorrhagic spots at up to 3 g/kg, po after 24 hrs. Format: organism-based. The conditions noted are these: in vivo, 3000 mg/kg. The procedure, abridged:
as §1

Data set [8] deals with Rattus norvegicus. The data set is described as follows: Analgesic activity in albino Wistar rat assessed as reaction time required for tail flicking at 25 mg/kg, po after 60 mins by tail-flick method (reference value: 4 +/- 0.360 sec). Format: functional.
The test system of data set [9] is Rattus norvegicus. The data set is described as follows: Antipyretic activity against brewer's yeast-induced hyperthermia in albino Wistar rat assessed as change in rectal temperature at 100 mg/kg, po after 5 hrs (reference value: 34.36 +/- 0.14 degC). Format: functional.
For data set [10], the system named is Rattus norvegicus. The data set is described as follows: Analgesic activity in albino Wistar rat assessed as reaction time required for tail flicking at 25 mg/kg, po after 90 mins by tail-flick method (reference value: 3.87 +/- 0.355 sec). The class given is functional.
In data set [11] the test system is Rattus norvegicus. Put plainly: Acute toxicity in albino Wistar rat assessed as ulceration at up to 3 g/kg, po after 24 hrs. Format: organism-based. The following applies: in vivo, 3000 mg/kg. The procedure, abridged:
as §1

The subject of data set [12] is Rattus norvegicus. Put plainly: Acute toxicity in albino Wistar rat assessed as convulsion at up to 3 g/kg, po after 24 hrs. The class given is organism-based. The following applies: in vivo, 3000 mg/kg. The procedure, abridged: as §1
In data set [13] the test system is Rattus norvegicus. The data set is described as follows: Analgesic activity in albino Wistar rat assessed as reaction time required for tail flicking at 25 mg/kg, po after 30 mins by tail-flick method (reference value: 3.97 +/- 0.287 sec). Format: functional.
Data set [14] has as its system Rattus norvegicus. The data set is described as follows: Acute toxicity in albino Wistar rat assessed as mortality at up to 3 g/kg, po after 24 hrs. The class given is organism-based. The following applies: in vivo, 3000 mg/kg. The procedure, abridged: as §1
The subject of data set [15] is Rattus norvegicus. The data set is described as follows: Acute toxicity in albino Wistar rat assessed as tremors at up to 3 g/kg, po after 24 hrs. Format: organism-based. The following applies: in vivo, 3000 mg/kg. The procedure, abridged: as §1
Data set [16] has as its system Rattus norvegicus. Put plainly: Antipyretic activity against brewer's yeast-induced hyperthermia in albino Wistar rat assessed as change in rectal temperature at 100 mg/kg, po after 1 hr (reference value: 33.78 +/- 0.18 degC). Format: functional.
Another data set has as its system Nucleic Acid. The data set is described as follows: Induction of Escherichia coli DNA cleavage at 25 mg after 24 hrs by agarose gel electrophoresis method. Format: nucleic-acid assay. The procedure, abridged: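 E. coli grown in nutrient broth 24 h at 37 °C. Genomic DNA isolated by SDS lysis, phenol (55 °C, 10 min), chloroform:isoamyl alcohol extraction and ethanol precipitation, dissolved in TAE. Compounds at 1 mg/ml in DMF added to DNA, incubated 2 h at 37 °C. Run on agarose gel at 50 V about 30 min, stained with ethidium bromide, bands compared with DNA marker.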

The test system of data set [17] is Rattus norvegicus. The data set is described as follows: Acute toxicity in albino Wistar rat assessed as sedation at up to 3 g/kg, po after 24 hrs. Format: organism-based. The conditions noted are these: in vivo, 3000 mg/kg. The procedure, abridged:
as §1

Data set [18] has as its system Rattus norvegicus. Put plainly: Antipyretic activity against brewer's yeast-induced hyperthermia in albino Wistar rat assessed as change in rectal temperature at 100 mg/kg, po after 3 hrs (reference value: 32.80 +/- 0.09 degC). The class given is functional.
In data set [19] the test system is Rattus norvegicus. The data set is described as follows: Acute toxicity in albino Wistar rat assessed as intestine ulcerhaemorrhagic spots at up to 3 g/kg, po after 24 hrs. Format: organism-based. The conditions noted are these: in vivo, 3000 mg/kg. The procedure, abridged:
as §1

As for `CC(=O)Oc1ccccc1C(=O)O` [ASPIRIN], the T in the data set with Rattus norvegicus [1] came out at 32.3 °C; in the data set on Rattus norvegicus [2] it was 32 °C; with Rattus norvegicus [3], 32.38 °C; with Rattus norvegicus [4], 32.82 °C.
Consider `O=c1cc(COc2ccc(-c3cc(-c4ccccc4)nc(O)n3)cc2)c2cc(Cl)ccc2o1`, for which the Activity result with Rattus norvegicus [5], in the data set with Rattus norvegicus [7], in the data set with Rattus norvegicus [11], with Rattus norvegicus [12], in the data set on Rattus norvegicus [14] and in the data set with Rattus norvegicus [15] was “Non-toxic” each time. The Activity result with Rattus norvegicus [17] and in the data set with Rattus norvegicus [19] was “Non-toxic” throughout. Moreover, the T in the data set on Rattus norvegicus [6] amounted to 32.61 °C; in the data set on Rattus norvegicus [9] it was 33.28 °C; in the data set on Rattus norvegicus [16], 33.18 °C; in the data set on Rattus norvegicus [18], 32.64 °C. For the same compound, the Time in the data set with Rattus norvegicus [8] was 4.04 s; with Rattus norvegicus [10], 4.25 s; in the data set with Rattus norvegicus [13], 4.02 s. Further, the outcome in the data set on Nucleic Acid was Active.
With `O=c1cc(COc2ccc(-c3cc(-c4ccccc4)nc(O)n3)cc2)c2c(ccc3ccccc32)o1`, the Activity entry with Rattus norvegicus [5], with Rattus norvegicus [7], in the data set on Rattus norvegicus [11], in the data set on Rattus norvegicus [12], in the data set with Rattus norvegicus [14] and in the data set on Rattus norvegicus [15] was “Non-toxic” each time. The Activity result in the data set on Rattus norvegicus [17] and with Rattus norvegicus [19] was “Non-toxic” each time. For the same compound, the T in the data set with Rattus norvegicus [6] came out at 32.68 °C; in the data set with Rattus norvegicus [9], 32.82 °C; in the data set with Rattus norvegicus [16], 32.22 °C; in the data set on Rattus norvegicus [18], 32.72 °C. Besides, the Time amounted to 8.25 s in the data set with Rattus norvegicus [8], 8.87 s in the data set on Rattus norvegicus [10] and 5 s with Rattus norvegicus [13]. Further, in the data set on Nucleic Acid, the outcome was Active.
As for `O=c1cc(COc2ccc(-c3cc(-c4ccccc4)nc(O)n3)cc2)c2ccc3ccccc3c2o1`, the Activity result in the data set with Rattus norvegicus [5], in the data set with Rattus norvegicus [7], with Rattus norvegicus [11], in the data set on Rattus norvegicus [12], in the data set on Rattus norvegicus [14] and in the data set on Rattus norvegicus [15] was “Non-toxic” each time. In addition, the Activity result in the data set on Rattus norvegicus [17] and with Rattus norvegicus [19] was “Non-toxic” in each case. In addition, the T came to 32.74 °C in the data set on Rattus norvegicus [6], 33.44 °C in the data set with Rattus norvegicus [9], 32.25 °C with Rattus norvegicus [16] and 32.68 °C in the data set with Rattus norvegicus [18]. Besides, the Time with Rattus norvegicus [8] was 6.25 s; in the data set with Rattus norvegicus [10], 7.25 s; with Rattus norvegicus [13] it was 4.75 s. The outcome in the data set on Nucleic Acid was Active.
`Cc1ccc2c(COc3ccc(-c4cc(-c5ccccc5)nc(S)n4)cc3)cc(=O)oc2c1`: the Activity result in the data set on Rattus norvegicus [5], with Rattus norvegicus [7], with Rattus norvegicus [11], with Rattus norvegicus [12], in the data set on Rattus norvegicus [14] and in the data set with Rattus norvegicus [15] was “Non-toxic” each time. For the same compound, the Activity result with Rattus norvegicus [17] and in the data set with Rattus norvegicus [19] was “Non-toxic” each time. For the same compound, the T in the data set with Rattus norvegicus [6] came out at 31.82 °C; in the data set on Rattus norvegicus [9], 32.9 °C; in the data set on Rattus norvegicus [16], 32.81 °C; with Rattus norvegicus [18], 32.66 °C. Also, the figures for the Time with Rattus norvegicus [8], in the data set with Rattus norvegicus [10] and in the data set on Rattus norvegicus [13] were 7.25 s, 7.5 s and 4.5 s, respectively. Further, in the data set with Nucleic Acid, the result was Active.
Take `O=c1cc(COc2ccc(-c3cc(-c4ccccc4)nc(S)n3)cc2)c2ccc3ccccc3c2o1`: the Activity result in the data set with Rattus norvegicus [5], in the data set on Rattus norvegicus [7], in the data set with Rattus norvegicus [11], in the data set with Rattus norvegicus [12], with Rattus norvegicus [14] and in the data set with Rattus norvegicus [15] was “Non-toxic” each time. In addition, the Activity result with Rattus norvegicus [17] and in the data set on Rattus norvegicus [19] was “Non-toxic” each time. For the same compound, the T stood at 32.5 °C in the data set with Rattus norvegicus [6], 33.09 °C in the data set with Rattus norvegicus [9], 33.01 °C in the data set on Rattus norvegicus [16] and 32 °C with Rattus norvegicus [18]. The values for the Time in the data set with Rattus norvegicus [8], with Rattus norvegicus [10] and in the data set with Rattus norvegicus [13] were 5.25 s, 6.25 s and 4.52 s, respectively. For the same compound, the result in the data set with Nucleic Acid was Active.
